Source: ChEMBL document CHEMBL2169742, “Design, synthesis, and biological evaluation of novel transrepression-selective liver X receptor (LXR) ligands with 5,11-dihydro-5-methyl-11-methylene-6H-dibenz[b,e]azepin-6-one skeleton” (J Med Chem, 2012)
The source made the active and inactive calls. The calls are words filed in the database; no cut-off is given here.

Columns and labels:
[1] = target: T1, Peroxisome proliferator-activated receptor gamma (Homo sapiens) (UniProt P37231); assay: Antagonist activity at human Gal4-fused PPARgamma assessed as inhibition of ciglitazone-induced luciferase activity at 0.1 to 10 uM by reporter gene assay; assay type: functional
T1 sequence (whole entry): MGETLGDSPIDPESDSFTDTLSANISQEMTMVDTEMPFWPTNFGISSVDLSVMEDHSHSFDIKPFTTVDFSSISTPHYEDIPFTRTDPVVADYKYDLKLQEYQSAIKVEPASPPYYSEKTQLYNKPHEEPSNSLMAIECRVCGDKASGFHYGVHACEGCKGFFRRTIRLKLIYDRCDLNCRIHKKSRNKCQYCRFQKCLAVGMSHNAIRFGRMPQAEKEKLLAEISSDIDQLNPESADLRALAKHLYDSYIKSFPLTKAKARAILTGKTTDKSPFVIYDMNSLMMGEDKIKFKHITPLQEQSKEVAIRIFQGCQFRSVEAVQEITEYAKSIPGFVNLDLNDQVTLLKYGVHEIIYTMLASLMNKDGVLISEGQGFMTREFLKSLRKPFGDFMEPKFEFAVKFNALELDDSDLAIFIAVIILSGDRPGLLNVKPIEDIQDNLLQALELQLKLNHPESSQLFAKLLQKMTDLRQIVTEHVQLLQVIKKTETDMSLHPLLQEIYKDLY

[2] = target: T2, Bile acid receptor (Homo sapiens) (UniProt Q96RI1); assay: Agonist activity at human Gal4-fused FXR assessed as luciferase activity at 0.03 to 10 uM by reporter gene assay; assay type: functional
T2 sequence (whole entry): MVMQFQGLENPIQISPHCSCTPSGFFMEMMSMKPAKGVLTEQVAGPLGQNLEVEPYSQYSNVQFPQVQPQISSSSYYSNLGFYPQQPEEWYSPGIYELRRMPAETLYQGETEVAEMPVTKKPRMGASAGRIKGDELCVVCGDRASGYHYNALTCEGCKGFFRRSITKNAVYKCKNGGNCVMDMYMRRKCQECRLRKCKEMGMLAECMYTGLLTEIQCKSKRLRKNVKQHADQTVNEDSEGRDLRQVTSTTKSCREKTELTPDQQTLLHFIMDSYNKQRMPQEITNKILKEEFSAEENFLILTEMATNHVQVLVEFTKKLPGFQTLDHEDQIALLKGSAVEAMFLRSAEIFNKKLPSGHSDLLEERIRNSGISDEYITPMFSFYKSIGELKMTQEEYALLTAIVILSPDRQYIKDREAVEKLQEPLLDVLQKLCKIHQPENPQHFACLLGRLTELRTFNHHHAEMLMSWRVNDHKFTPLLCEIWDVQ

[3] = test system: Peritoneal macrophage cell; assay: Inhibition of LPS-induced IL-1beta mRNA expression in LXRalpha-deficient C57BL/6J mouse peritoneal macrophages at 10 uM incubated for 6 hrs prior to LPS-challenge measured after 18 hrs by RT-PCR analysis; assay type: functional, cell-based
Procedure, shortened: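 Thioglycollate-elicited peritoneal macrophages (wild-type C57BL/6J or LXRα-null, 8–10 weeks) were plated at 4 × 10⁶/well and pretreated with compound 6 h before LPS 100 ng/mL. Cells were harvested after 18 h. il-6 and il-1β mRNA were measured by real-time quantitative PCR, normalized to GAPDH.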

[4] = test system: Peritoneal macrophage cell; assay: Inhibition of LPS-induced IL-6 production in LXRalpha,LXRbeta-deficient C57BL/6J mouse peritoneal macrophages at 10 uM incubated for 6 hrs prior to LPS-challenge measured after 18 hrs by ELISA; assay type: functional, cell-based
Procedure, shortened: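 Thioglycollate-elicited peritoneal macrophages came from 8–10-week LXRα/β-null mice on C57BL/6J background, harvested 4 days post-injection. They were adhered, rested 24 h and plated at 2 × 10⁵/well, then pretreated with compound 6 h before LPS 10 ng/mL. Supernatant mIL-6 was measured by ELISA after 18 h; means ± SE of ≥3 independent measurements, ANOVA.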

[5] = target: T3, Oxysterols receptor LXR-alpha (Homo sapiens) (UniProt Q13133); assay: Transactivational antagonist activity at human LXRalpha transfected in HEK293 cells coexpressing CMX-Gal4N-SMRT assessed as SMRT recruitment after 16 hrs by reporter gene assay; assay type: functional, cell-based
T3 sequence (whole entry): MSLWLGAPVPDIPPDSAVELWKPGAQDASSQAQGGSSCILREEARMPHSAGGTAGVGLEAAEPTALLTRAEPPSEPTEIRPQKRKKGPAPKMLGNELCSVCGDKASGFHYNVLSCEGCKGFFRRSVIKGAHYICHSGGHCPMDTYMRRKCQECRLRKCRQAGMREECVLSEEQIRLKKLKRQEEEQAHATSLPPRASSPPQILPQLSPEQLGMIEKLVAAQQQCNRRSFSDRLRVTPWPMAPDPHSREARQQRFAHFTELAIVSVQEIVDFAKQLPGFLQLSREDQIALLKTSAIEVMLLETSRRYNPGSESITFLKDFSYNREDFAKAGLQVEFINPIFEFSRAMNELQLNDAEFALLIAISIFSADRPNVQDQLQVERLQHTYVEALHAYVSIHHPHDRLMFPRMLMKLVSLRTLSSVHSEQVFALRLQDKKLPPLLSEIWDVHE
Procedure, shortened: (§1)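 Mammalian two-hybrid in HEK293 cells by calcium phosphate cotransfection: CMX-VP16N-hLXRα, Gal4N-fused SRC1, DRIP205, NCoR or SMRT (15 ng), tk-MH100×4-luc (50 ng) and CMX-β-gal (10 ng). Compound or DMSO added 8 h after transfection for 16 h. Luciferase was normalized to β-galactosidase, in triplicate.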

[6] = target: T4, Oxysterols receptor LXR-alpha (Homo sapiens, UniProt Q13133); assay: Transactivational agonist activity at human LXRalpha transfected in HEK293 cells coexpressing CMX-Gal4N-DRIP205 assessed as DRIP205 recruitment at 10 uM after 16 hrs by mammalian two-hybrid assay; assay type: cell-based; conditions: hek293, 16 h; procedure, shortened: as §1
T4 sequence (Q13133 whole entry): T3 sequence (whole entry)

[7] = target: T4, Oxysterols receptor LXR-alpha; assay: Transactivational antagonist activity at human LXRalpha transfected in HEK293 cells expressing CMX-Gal4N assessed as inhibition of T1317-induced luciferase activity after 16 hrs by reporter gene assay; assay type: functional, cell-based
[8] = target: T4, Oxysterols receptor LXR-alpha; assay: Transactivational agonist activity at human LXRalpha transfected in HEK293 cells expressing CMX-Gal4N assessed as luciferase activity at 30 uM after 16 hrs by reporter gene assay; assay type: cell-based; conditions: hek293, 16 h

With `C=C1c2ccccc2C(=O)N(C)c2ccc(CC)cc21` the inhibition [1] was “inactive”, the Activity [2] was “inactive” and the inhibition [3] was “inactive”. For the same compound, the inhibition [4] was “inactive”, the Activity [5] was “Dose-dependent effect” and the Activity [6] was “Non-toxic”. The IC50 [7] was greater than 30 µM and the Activity [8] was “Not Active”.
